According to ChEMBL document CHEMBL2010735, “Bioactive hydroanthraquinones and anthraquinone dimers from a soft coral-derived Alternaria sp. fungus” (J Nat Prod, 2012):
Converted amounts (≈) assume the structure as drawn.

Experiments:
[1] = Cytotoxicity against human Hep3B cells after 6 days by MTT assay; assay type: functional, cell-based, Hep 3B2; settings: 144 h
[2] = Cytotoxicity against human MCF7/ADR cells after 6 days by MTT assay; assay type: functional, cell-based; settings: NCI/ADR-RES, 144 h
PC-3 = assay: Cytotoxicity against human PC3 cells after 6 days by MTT assay; assay type: functional, cell-based; settings: PC-3, 144 h
HepG2 = assay: Cytotoxicity against human HepG2 cells after 6 days by MTT assay; assay type: functional, cell-based; settings: HepG2, 144 h
HCT-116 = assay: Cytotoxicity against human HCT116 cells after 6 days by MTT assay; assay type: functional, cell-based; settings: HCT-116, 144 h
[3] = tested on: Porcine reproductive and respiratory syndrome virus; assay: Antiviral activity against Porcine reproductive and respiratory syndrome virus infected in CRL11171 cells assessed as inhibition of viral replication by RT-PCR analysis; assay type: functional, cell-based
Escherichia coli = assay: Antibacterial activity against Escherichia coli after 18 hrs by MTT assay; assay type: functional; settings: in the assay text read “by broth dilution assay” for “by MTT assay”
In short: (§1)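 Conventional broth dilution assay against a panel of nine bacterial strains including E. coli and S. albus; V. parahemolyticus also used as pathogenic test organism.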

Staphylococcus = assay: Antibacterial activity against Staphylococcus albus after 18 hrs by MTT assay; assay type: functional; settings: in the assay text read “by broth dilution assay” for “by MTT assay”; in short: as §1
Vibrio parahaemolyticus = assay: Antibacterial activity against Vibrio parahaemolyticus after 18 hrs by MTT assay; assay type: functional; settings: in the assay text read “by broth dilution assay” for “by MTT assay”; in short: as §1

COc1cc(O)c2c(c1)[C@H](O)[C@H]1C[C@](C)(O)[C@H](OC(C)=O)C[C@@H]1C2=O
IC50 [1]: > 100 µM
IC50 [2]: > 100 µM
IC50 (PC-3): > 100 µM
IC50 (HepG2): > 100 µM
IC50 (HCT-116): > 100 µM

COc1cc(O)c2c(c1)[C@H](O)[C@@H]1C[C@](C)(O)[C@H](O)C[C@H]1C2=O (relative stereo)
IC50 [1]: > 100 µM
IC50 [2]: > 100 µM
IC50 (PC-3): > 100 µM
IC50 (HepG2): > 100 µM
IC50 (HCT-116): > 100 µM

COc1cc(O)c2c(c1)[C@H](O)[C@@H]1C(=C[C@@H](O)[C@@](C)(O)[C@@H]1O)C2=O (relative stereo)
IC50 [1]: > 100 µM
IC50 [2]: > 100 µM
IC50 (PC-3): > 100 µM
IC50 (HepG2): > 100 µM
IC50 (HCT-116): > 100 µM

COc1cc(O)c2c(c1)[C@@H](O)[C@H]1C[C@](C)(O)[C@H](O)C[C@@H]1C2=O (relative stereo) [TETRAHYDROALTERSOLANOL C]
IC50 [3]: 65 µM
IC50 [1]: > 100 µM
IC50 [2]: > 100 µM
IC50 (PC-3): > 100 µM
IC50 (HepG2): > 100 µM
IC50 (HCT-116): > 100 µM

COc1cc(O)c2c(c1)[C@H](O)[C@H]1C[C@](C)(O)[C@@H](O)C[C@@H]1C2=O (relative stereo) [TETRAHYDROALTERSOLANOL E]
IC50 [1]: > 100 µM
IC50 [2]: > 100 µM
IC50 (PC-3): > 100 µM
IC50 (HepG2): > 100 µM
IC50 (HCT-116): > 100 µM

COc1cc(O)c2c(c1)C(=O)c1cc(C)c(O)c(-c3c(OC)cc4c(c3O)C(=O)C3=C(C4=O)[C@@H](O)[C@](C)(O)[C@H](O)[C@H]3O)c1C2=O [ALTERPORRIOL C]
IC50 [3]: 39 µM
IC50 [1]: 51 µM
MIC (Escherichia coli): 2.5 µM (≈ 1.55 µg/mL)
IC50 [2]: 98 µM
MIC (Staphylococcus): > 20 µM
MIC (Vibrio parahaemolyticus): 2.5 µM (≈ 1.55 µg/mL)
IC50 (PC-3): 27 µM
IC50 (HepG2): 53 µM
IC50 (HCT-116): 24 µM

COc1cc(O)c2c(c1)C(=O)c1cc(C)c(O)c(-c3c(OC)cc4c(c3O)C(=O)C3=C(C4=O)[C@@H](O)[C@](C)(O)[C@H](O)C3)c1C2=O [ALTERPORRIOL P]
IC50 [1]: 21 µM
IC50 [2]: 23 µM
IC50 (PC-3): 6.4 µM
IC50 (HepG2): 20 µM
IC50 (HCT-116): 8.6 µM

COc1cc(O)c2c(c1)C(=O)c1cc(C)c(O)c(-c3c(OC)cc4c(c3O)C(=O)c3cc(O)c(C)cc3C4=O)c1C2=O [ALTERPORRIOL Q]
IC50 [3]: 22 µM

COc1cc(O)c2c(c1)C(=O)C1=C(C[C@@H](O)[C@@](C)(O)C1)C2=O [ALTERSOLANOL B]
IC50 [1]: > 100 µM
IC50 [2]: > 100 µM
IC50 (PC-3): > 100 µM
IC50 (HepG2): > 100 µM
IC50 (HCT-116): > 100 µM

COc1cc(O)c2c(c1)C(=O)C1=C(C[C@@H](O)[C@@](C)(O)[C@@H]1O)C2=O [ALTERSOLANOL C]
IC50 [1]: 8.2 µM
MIC (Escherichia coli): 0.62 µM (≈ 0.199 µg/mL)
IC50 [2]: 3.2 µM
MIC (Staphylococcus): 12 µM (≈ 3.84 µg/mL)
MIC (Vibrio parahaemolyticus): 1.25 µM (≈ 0.4 µg/mL)
IC50 (PC-3): 7.6 µM
IC50 (HepG2): 8.9 µM
IC50 (HCT-116): 2.2 µM

COc1cc(O)c2c(c1)[C@H](O)[C@@H]1[C@H](C[C@@H](O)[C@@](C)(O)[C@@H]1O)C2=O [ALTERSOLANOL L]
IC50 [1]: > 100 µM
IC50 [2]: > 100 µM
IC50 (PC-3): > 100 µM
IC50 (HepG2): > 100 µM
IC50 (HCT-116): > 100 µM

COc1cc(O)c2c(c1)[C@H](O)[C@@H]1[C@@H](C2=O)[C@H](O)[C@@H](O)[C@@](C)(O)[C@@H]1O [AMPELANOL]
IC50 [1]: > 100 µM
IC50 [2]: > 100 µM
IC50 (PC-3): > 100 µM
IC50 (HepG2): > 100 µM
IC50 (HCT-116): > 100 µM

O=C(O)c1cn(C2CC2)c2cc(N3CCNCC3)c(F)cc2c1=O [CIPROFLOXACIN]
MIC (Escherichia coli): 0.62 µM (≈ 0.205 µg/mL)
MIC (Staphylococcus): 0.31 µM (≈ 0.103 µg/mL)
MIC (Vibrio parahaemolyticus): 0.16 µM (≈ 0.053 µg/mL)

COc1cccc2c1C(=O)c1c(O)c3c(c(O)c1C2=O)C[C@@](O)(C(=O)CO)C[C@@H]3O[C@H]1C[C@H](N)[C@@H](O)[C@H](C)O1 [EPIRUBICIN]
IC50 [1]: 0.96 µM
IC50 [2]: 1.65 µM
IC50 (PC-3): 0.46 µM
IC50 (HepG2): 1.65 µM
IC50 (HCT-116): 0.82 µM

COc1cc(O)c2c(c1)C(=O)c1cc(C)c(O)cc1C2=O [MACROSPORIN]
MIC (Escherichia coli): 2.3 µM (≈ 0.654 µg/mL)
MIC (Staphylococcus): 15 µM (≈ 4.26 µg/mL)
MIC (Vibrio parahaemolyticus): 5 µM (≈ 1.42 µg/mL)

COc1cc(O)c2c(c1)[C@H](O)[C@H]1C[C@](C)(O)[C@H](O)C[C@@H]1C2=O [TETRAHYDROALTERSOLANOL B]
IC50 [1]: > 100 µM
IC50 [2]: > 100 µM
IC50 (PC-3): > 100 µM
IC50 (HepG2): > 100 µM
IC50 (HCT-116): > 100 µM
